Test results taken from ChEMBL document CHEMBL4340532, “Design, synthesis, and biological evaluation of novel 2'-deoxy-2'-fluoro-2'-C-methyl 8-azanebularine derivatives as potent anti-HBV agents” (Bioorg Med Chem Lett, 2019).

Tests used:
[1] = test system: HepG2 cells (Homo sapiens); assay: Cytotoxicity against human HepG2 cells at 40 uM supplemented with fresh medium containing compound every 3 days for 9 days measured post-last dose
[2] = test system: HepG2 cells (Homo sapiens); assay: as above; remark: listed apart in the source
Hepatitis B virus [3] = assay: (§1) Antiviral activity against lamivudine-resistant Hepatitis B virus harboring L180M/M204V mutant infected in human HepG2.2.15 cells assessed as inhibition of extracellular HBV DNA replication at 20 uM measured on day 3 by FQ-PCR analysis relative to control; type: functional; settings: HepG2.2.15, 72 h
Procedure, shortened: (§2)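 Lamivudine-resistant cell line transfected with the L180M/M204V mutant, exposed to 10, 20 or 40 µM for 3, 6 or 9 days. Intracellular and extracellular HBV DNA levels measured.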

Hepatitis B virus [4] = assay: as §1, with “at 40” for “at 20”, “uM supplemented with fresh medium containing compound every 3 days for 6 days” for “uM”, “measured post-last dose” for “measured on day 3”; type: functional
Procedure, shortened: as §2

Hepatitis B virus [5] = assay: as §1, with “intracellular” for “extracellular”, “uM supplemented with fresh medium containing compound every 3 days for 6 days” for “uM”, “post-last dose” for “on day 3”; type: functional
Procedure, shortened: as §2

Hepatitis B virus [6] = assay: (§3) Antiviral activity against Hepatitis B virus infected in human HepG2.2.15 cells assessed as inhibition of extracellular HBV DNA replication at 20 uM supplemented with fresh medium containing compound every 3 days for 9 days measured post-last dose by FQ-PCR analysis relative to control; type: functional
Procedure, shortened: (§4)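 HepG2.2.15 cultures were treated at 10, 20 or 40 µM for 3, 6 and 9 days. Both intracellular and extracellular HBV DNA levels were then determined and compared with untreated cells.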

Hepatitis B virus [7] = assay: (§5) Antiviral activity against Hepatitis B virus infected in human HepG2.2.15 cells assessed as inhibition of intracellular HBV DNA replication at 10 uM supplemented with fresh medium containing compound every 3 days for 9 days measured post-last dose by FQ-PCR analysis relative to control; type: functional
Procedure, shortened: as §4

Hepatitis B virus [8] = assay: Antiviral activity against lamivudine-resistant Hepatitis B virus harboring L180M/M204V mutant infected in human HepG2.2.15 cells assessed as inhibition of extracellular HBV DNA replication at 40 uM measured on day 3 by FQ-PCR analysis relative to control; type: functional; settings: HepG2.2.15, 72 h
Procedure, shortened: as §2

Hepatitis B virus [9] = assay: Antiviral activity against Hepatitis B virus infected in human HepG2.2.15 cells assessed as inhibition of intracellular HBV DNA replication at 20 uM supplemented with fresh medium containing compound every 3 days for 9 days measured post-last dose by FQ-PCR analysis relative to control; type: functional
Procedure, shortened: as §4

Hepatitis B virus [10] = assay: (§6) Antiviral activity against Hepatitis B virus infected in human HepG2.2.15 cells assessed as inhibition of intracellular HBV DNA replication at 20 uM supplemented with fresh medium containing compound every 3 days for 6 days measured post-last dose by FQ-PCR analysis relative to control; type: functional
Procedure, shortened: as §4

Hepatitis B virus [11] = assay: Antiviral activity against lamivudine-resistant Hepatitis B virus harboring L180M/M204V mutant infected in human HepG2.2.15 cells assessed as inhibition of intracellular HBV DNA replication at 10 uM measured on day 3 by FQ-PCR analysis relative to control; type: functional; settings: HepG2.2.15, 72 h
Procedure, shortened: as §2

Hepatitis B virus [12] = assay: Antiviral activity against Hepatitis B virus infected in human HepG2.2.15 cells assessed as inhibition of extracellular HBV DNA replication at 10 uM supplemented with fresh medium containing compound every 3 days for 6 days measured post-last dose by FQ-PCR analysis relative to control; type: functional
Procedure, shortened: as §4

Hepatitis B virus [13] = assay: as §5, with “against lamivudine-resistant” for “against”, “virus harboring L180M/M204V mutant” for “virus”, “6” for “9”; type: functional
Procedure, shortened: as §2

Hepatitis B virus [14] = assay: Antiviral activity against Hepatitis B virus infected in human HepG2.2.15 cells assessed as inhibition of extracellular HBV DNA replication at 10 uM measured on day 3 by FQ-PCR analysis relative to control; type: functional; settings: HepG2.2.15, 72 h
Procedure, shortened: as §4

Hepatitis B virus [15] = assay: as §6, with “against lamivudine-resistant” for “against”, “virus harboring L180M/M204V mutant” for “virus”, “40” for “20”; type: functional
Procedure, shortened: as §2

Hepatitis B virus [16] = assay: Antiviral activity against Hepatitis B virus infected in human HepG2.2.15 cells assessed as inhibition of intracellular HBV DNA replication at 40 uM measured on day 3 by FQ-PCR analysis relative to control; type: functional; settings: HepG2.2.15, 72 h
Procedure, shortened: as §4

Hepatitis B virus [17] = assay: as §3, with “against lamivudine-resistant” for “against”, “virus harboring L180M/M204V mutant” for “virus”, “6” for “9”; type: functional
Procedure, shortened: as §2

Hepatitis B virus [18] = assay: Antiviral activity against lamivudine-resistant Hepatitis B virus harboring L180M/M204V mutant infected in human HepG2.2.15 cells assessed as inhibition of extracellular HBV DNA replication at 10 uM measured on day 3 by FQ-PCR analysis relative to control; type: functional; settings: HepG2.2.15, 72 h
Procedure, shortened: as §2

Hepatitis B virus [19] = assay: Antiviral activity against Hepatitis B virus infected in human HepG2.2.15 cells assessed as inhibition of intracellular HBV DNA replication at 10 uM supplemented with fresh medium containing compound every 3 days for 6 days measured post-last dose by FQ-PCR analysis relative to control; type: functional
Procedure, shortened: as §4

Hepatitis B virus [20] = assay: as §3, with “against lamivudine-resistant” for “against”, “virus harboring L180M/M204V mutant” for “virus”; type: functional
Procedure, shortened: as §2

[21] = Cytotoxicity against human HepG2 cells supplemented with fresh medium containing compound every 3 days for 9 days measured post-last dose by MTT assay; type: cell-based
Procedure, shortened: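 HepG2 cells were exposed to compound for 3 or 9 days and viability was read by MTT assay. CC50 is the concentration causing 50% cytotoxicity. Results are mean ± SD of three experiments.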

C[C@@]1(F)[C@H](O)[C@@H](CO)O[C@H]1n1nnc2c(Nc3ccc(Cl)cc3F)ncnc21
inhibition (INH) [1]: 7.7%
inhibition (INH) [2]: 7.7%
inhibition at 20 µM (Hepatitis B virus [3]): 35.6%
inhibition (INH) (Hepatitis B virus [4]): 61.1%
inhibition (INH) (Hepatitis B virus [5]): 41.6%
inhibition (INH) (Hepatitis B virus [6]): 65%
inhibition (INH) (Hepatitis B virus [7]): 44.2%
inhibition at 40 µM (Hepatitis B virus [8]): 45.2%
inhibition (INH) (Hepatitis B virus [9]): 67.4%
inhibition (INH) (Hepatitis B virus [10]): 47%
inhibition at 10 µM (Hepatitis B virus [11]): 5%
inhibition (INH) (Hepatitis B virus [12]): 31.1%
inhibition (INH) (Hepatitis B virus [13]): 22.8%
inhibition at 10 µM (Hepatitis B virus [14]): 18.4%
inhibition (INH) (Hepatitis B virus [15]): 66.3%
inhibition at 40 µM (Hepatitis B virus [16]): 36.8%
inhibition (INH) (Hepatitis B virus [17]): 49.5%
inhibition at 10 µM (Hepatitis B virus [18]): 11%
inhibition (INH) (Hepatitis B virus [19]): 31.8%
inhibition (INH) (Hepatitis B virus [20]): 61.4%
CC50 at 216 h [21]: 245 µM
